The list is not random: actives were taken first. Their share in the collection is about 2.3%.
V1aR counter – activates human V1a receptor in oxytocin agonist counter-screen. CHO-V1R cells, Fluo-8 calcium fluorescence, agonist mode; 0% DMSO, 100% 3 nM vasopressin. P37288. actives 0.25% (n = 320,000). activation, % at 3 µM;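 active = activation above the mean activation of all tested compounds plus 3 SD, per screening run, cut at about 20% in these data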;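 also: signal is peak over basal fluorescence ratio across a 100 second FLIPR read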
TAAR1 agonist – agonists of human TAAR1; Q96RJ0; CHO RD-HGA16 TAAR1, Fluo-8 calcium fluorescence; vehicle wells 0%, saturating PEA agonist 100%; activation, % at 3 µM; actives 0.99% (n = 360,000);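 active = activation above the mean activation of all test compounds in the run plus 3 SD, cut at about 38% in these data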
Target sequence (Q96RJ0 whole entry, looked up): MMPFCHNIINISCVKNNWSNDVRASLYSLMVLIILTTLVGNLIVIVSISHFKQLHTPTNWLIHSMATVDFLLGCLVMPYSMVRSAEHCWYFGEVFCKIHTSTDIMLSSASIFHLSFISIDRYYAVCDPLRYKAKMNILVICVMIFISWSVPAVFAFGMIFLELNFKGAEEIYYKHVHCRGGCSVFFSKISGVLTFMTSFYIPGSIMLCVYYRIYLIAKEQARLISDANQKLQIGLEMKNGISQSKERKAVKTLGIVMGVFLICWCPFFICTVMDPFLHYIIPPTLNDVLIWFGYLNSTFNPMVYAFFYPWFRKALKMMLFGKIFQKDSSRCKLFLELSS
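Test system: RD-HGA16 (CHO) cells co-expressing Gα16 and hTAAR1; dosing: one-point dosing at 3 µM (nominal); timing: 17-24 h seeding, 75 min 37 °C dye, 30 min RT; signal: kinetic Fluo-8 calcium fluorescence; read-out basis: % activation relative to PEA EC100 response; controls: DMSO and PEA EC100; replicates: n 1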
OXTR agonist – human OXTR agonism; activation, % at 3 µM; P30559; actives 0.32% (n = 320,000); CHO-OTR cells, Fluo-8 calcium fluorescence; normalized: DMSO 0%, oxytocin 100%;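 active = activation above the mean of all tested compounds plus 3 SD, cutoff set per screening run, cut at about 20% in these data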;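 also: peak over basal fluorescence ratio from a 100 s FLIPR kinetic read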
Target sequence (P30559 whole entry, looked up): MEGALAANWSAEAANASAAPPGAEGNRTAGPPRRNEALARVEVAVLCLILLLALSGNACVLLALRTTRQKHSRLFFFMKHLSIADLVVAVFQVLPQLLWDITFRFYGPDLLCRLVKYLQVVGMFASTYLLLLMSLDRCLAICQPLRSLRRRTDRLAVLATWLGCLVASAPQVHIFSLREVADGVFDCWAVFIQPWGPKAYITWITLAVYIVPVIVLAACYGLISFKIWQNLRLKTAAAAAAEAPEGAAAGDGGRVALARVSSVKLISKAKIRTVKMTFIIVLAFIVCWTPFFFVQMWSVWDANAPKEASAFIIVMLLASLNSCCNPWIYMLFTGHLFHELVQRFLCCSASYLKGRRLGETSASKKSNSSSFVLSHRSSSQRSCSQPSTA
TAAR1 antag – human TAAR1 antagonism | Q96RJ0 | CHO RD-HGA16 TAAR1, Fluo-8 calcium fluorescence, antagonist | inhibition, % at 3 µM | actives 1.5% (n = 360,000) | AID 624466;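 active = inhibition above a per-plate cutoff, the mean inhibition of test compounds on that plate plus 3 SD, cut at about 49% in these data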;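 also: 0% = DMSO plus EC80 beta-PEA response and 100% = DMSO alone without agonist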
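Test system: RD-HGA16 CHO cells with stable hTAAR1 and Gα16 / Probe or stimulus: EC80 β-phenethylamine stimulus / Times: seeding 17-24 h prior, 75-min 37 °C, 30-min RT dye loading / Detection: Fluo-8 calcium-sensitive fluorescence / Read-out basis: % inhibition scaled between DMSO and EC80 PEA controls / Repeats: singlicate, one well per test compound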
OXTR potentiate – potentiates the human oxytocin receptor response; actives 0.061% (n = 320,000); activation, % at 3 µM; CHO-OTR cells, Fluo-8 calcium fluorescence, potentiator mode; 0% = oxytocin EC15, 100% = EC100;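 active = activation above that plate's cutoff, the mean activation of tested compounds plus 3 SD, cut at about 6.6% in these data, passing the limit was not always enough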;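 also: 100% uses oxytocin at 75 nM as the full agonist control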
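Dosing: Single dose, 3.0 µM nominal final compound concentration | Material: Human OTR in CHO cells | Technique: Kinetic Fluo-8 calcium fluorescence | Benchmarks: EC15 oxytocin alone as 0%, 75 nM oxytocin as 100% | Probe or stimulus: Oxytocin at about EC15, sub-maximal agonist stimulus | Incubation: Compound 6 min at room temperature before oxytocin, 100 s read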
An asterisk follows results filed as active; / = not tested or not shown.

SMILES	V1aR counter	TAAR1 agonist	OXTR agonist	TAAR1 antag	OXTR potentiate
COc1ccc(CC(N)c2csc(NC(=O)NCCc3ccccc3)n2)cc1 (stereo not drawn)	/	38.1*	/	44.3	/
COc1ccc(C2(c3ccc(OC)cc3)NC(=O)N(CC(=O)NCC(C)c3ccccc3)C2=O)cc1 (stereo not drawn)	2.9	22.2	0.3	56.7*	-7.4
COc1ccc(-c2nn(-c3ccccc3)cc2C2CC(c3cccs3)=NN2C(=O)CCCC(=O)O)cc1 (stereo not drawn)	7.3	7.6	7.5	1.3	-12.4
Cc1cc(C)nc(-n2ncc3c2CC(c2cccc(Cl)c2)CC3=O)n1 (stereo not drawn)	0.3	1.6	0.2	-39.6	-2.8
COc1ccc(CCNC(=O)Cn2cnc3sc(C)c(-c4ccc(F)cc4)c3c2=O)cc1OC	23.4*	53.7*	19.8*	11.4	-35.6
Cc1cc(OCc2cc(C(=O)N3CCC(Oc4cccnc4)CC3)no2)cc(C)c1Cl	8.3	11.0	5.2	52.5*	-17.7
COc1ccc(Cl)cc1NC(=O)CN(C)C(C)C(=O)NC(=O)NC1CCCCC1 (stereo not drawn)	-1.5	4.3	-1.8	20.8	-8.7
O=C1c2cccc3cccc(c23)C(=O)N1c1ccc(O)cc1	-0.8	2.4	0.3	-11.2	2.1
O=[N+]([O-])c1ccc(-c2ccc(/C=N/Nc3nc(N4CCCCC4)nc(N4CCCCC4)n3)o2)cc1	/	9.6	/	-4.7	/
O=C(Cc1cccs1)N(Cc1cccs1)C1(C(=O)NC2CCCC2)CCCCC1	28.1*	8.2	23.9*	12.2	-19.3
Cc1ccccc1NC(=O)N(C)[C@H]1C[C@H]2c3[nH]c4c(-c5ccc6c(c5)OCO6)cccc4c3CCN2C(=O)[C@H]1[C@H](C)O	/	4.8	/	23.2	/
COc1cc(/C=N/NC(=O)c2cc(-c3ccccc3)nc3ccccc23)ccc1O	2.6	11.4	-0.5	35.5	-14.4
O=P(CCCCCCCCCP(=O)(c1ccccc1)c1ccccc1)(c1ccccc1)c1ccccc1	23.7*	33.4	20.0*	90.1*	-21.5
COc1cc(OC)c(OC)cc1/C=C1\CC(C)C/C(=C\c2cc(OC)c(OC)cc2OC)C1=O (stereo not drawn)	3.7	11.1	3.1	51.3*	-19.2
CCC1C/C(=C\c2cc(OC)c(OC)cc2OC)C(=O)/C(=C/c2cc(OC)c(OC)cc2OC)C1 (stereo not drawn)	2.7	/	1.4	/	-15.9
N#Cc1c(N2CCSCC2)nsc1-c1ccccc1Cl	/	1.7	/	1.4	/
CCN(CC)c1ccc2nc3c4ccccc4c(=O)cc-3oc2c1	/	17.0	/	19.8	/
CCN(C(=O)COC(=O)CNS(=O)(=O)c1ccc(SC)c([N+](=O)[O-])c1)C1CCCCC1	0.7	6.0	0.6	7.5	-11.6
CCNc1c2c3c(cccc3n(C)c1=O)C(=O)c1ccccc1-2	181.2*	/	139.8*	/	-34.7
O=C(NCc1ccccc1)C(c1ccccc1F)n1c(=O)c(-c2cc3ccccc3[nH]2)nc2ccccc21 (stereo not drawn)	/	2.2	/	-16.5	/
CC(C)Cc1ccc(C(C)NC(=O)Cc2ccc(S(=O)(=O)N3CCOCC3)s2)cc1 (stereo not drawn)	14.9	37.5*	15.2	44.8	-8.4
CCCn1c(=O)c(C(=O)Nc2ncccc2C)c(O)c2ccccc21	27.8*	40.3*	29.9*	0.4	-9.5
COc1ccc(Nc2cc(C)nc(NCc3ccccc3)n2)cc1	8.9	35.3	15.5	-6.0	-9.1
CCCNC(=O)C1(C)CCN(C(=O)c2cccc(Cl)c2)C1 (stereo not drawn)	/	1.0	/	-22.2	/
COc1ccc(NC(=O)CSCC(=O)N2CCN(c3cccc(C(F)(F)F)c3)CC2)cc1	6.1	0.5	4.6	-14.5	-9.1
SMILES	V1aR counter	TAAR1 agonist	OXTR agonist	TAAR1 antag	OXTR potentiate
Cc1cnc2ccc(F)cc2c1	/	2.8	/	-23.9	/
CN(C)c1ccc(/C=C2\c3ccccc3C(=O)N2c2ccccc2)cn1	/	7.6	/	14.6	/
CCc1ccc(OCC(=O)NC2CCCCC2)c(Br)c1	0.2	16.7	-0.5	-12.2	-13.4
CC(C)c1ccc(N=c2c([N+](=O)[O-])nn(-c3ccc4c(c3)OCCO4)n2O)cc1	2.3	17.5	2.7	64.3*	-6.6
CCCCNc1c2c3c(cccc3n(C)c1=O)C(=O)c1ccccc1-2	134.3*	/	134.0*	/	-8.2
OC1(c2cccc(C(F)(F)F)c2)CCN(c2ncnc3c2[nH]c2ccc(F)cc23)CC1	/	12.9	/	60.4*	/
COc1ccc(CCNCc2ccc(OCc3ccccc3)cc2)cc1	8.1	43.5*	5.8	-9.2	-7.6
COc1ccc(-n2c(C)c(C)c3c(NCCN(C)C)ncnc32)cc1	0.4	6.2	0.3	-22.9	-3.3
CN(c1ccccc1)S(=O)(=O)c1cccc(C(=O)Nc2cccc(C(=O)NC3CC3)c2)c1	/	10.9	/	16.7	/
CCCCc1c(-c2ccc(OC)cc2)ncn1CCc1ccccc1OC	/	23.6	/	50.2*	/
CC(C)C(=O)Nc1ccc(N2CCOCC2)c(S(=O)(=O)Nc2ccccc2Cl)c1	0.8	25.4	0.8	52.8*	-5.9
Cc1cccc(OCc2nnc(SCC(=O)NCc3ccc4c(c3)OCO4)o2)c1	/	0.0	/	-1.6	/
O=c1c2ccccc2nc(COc2ccccc2)n1/N=C/c1cn[nH]c1-c1ccccc1	3.5	8.7	-0.7	55.1*	-6.0
CC(=O)c1ccc(Nc2nc(C(N)Cc3ccc(Cl)cc3)cs2)cc1 (stereo not drawn)	/	49.7*	/	6.9	/
Cc1ccc(S(=O)(=O)Oc2ccc(/C=N/NC(=O)c3cccnc3)cc2)cc1	1.0	8.2	1.7	30.2	-11.8
O=C(COc1ccc(Cl)cc1)Nc1nc(-c2ccc(S(=O)(=O)N3CCOCC3)cc2)cs1	3.9	17.0	2.0	62.4*	-4.2
CCC(Sc1nc(C)cc(=O)[nH]1)C(=O)Nc1sc2c(c1C#N)CCCC2 (stereo not drawn)	1.2	39.5*	1.4	-32.3	-5.0
CC1=NN(C(N)=S)C(=O)C1N=Nc1c(C)cc(C)cc1C (stereo not drawn)	-1.6	3.2	-1.8	-7.4	-9.7
COc1ccc(C(O)c2nc(-c3ccc(N(C)C)cc3)cs2)cc1 (stereo not drawn)	/	49.1*	/	40.2	/
Cc1ccc(N=c2ssnc2Cl)cc1	2.2	40.9*	1.6	16.4	-11.0
O=C(N/N=C/c1ccc(OC(=O)c2ccccc2)c([N+](=O)[O-])c1)c1ccc(O)cc1	0.1	-0.1	0.0	53.4*	1.2
C[C@H]1CN([C@@H](C)CO)C(=O)c2cccc(NC(=O)Nc3ccc(C(F)(F)F)cc3)c2O[C@@H]1CN(C)C(=O)Nc1ccc(F)cc1	5.5	23.3	6.3	56.0*	-8.3

Screening data as filed in PubChem.
